Experiment [1] concerns the target T1, Muscarinic acetylcholine receptor M1 (Rattus norvegicus, UniProt P08482).
T1 sequence (P08482 whole entry): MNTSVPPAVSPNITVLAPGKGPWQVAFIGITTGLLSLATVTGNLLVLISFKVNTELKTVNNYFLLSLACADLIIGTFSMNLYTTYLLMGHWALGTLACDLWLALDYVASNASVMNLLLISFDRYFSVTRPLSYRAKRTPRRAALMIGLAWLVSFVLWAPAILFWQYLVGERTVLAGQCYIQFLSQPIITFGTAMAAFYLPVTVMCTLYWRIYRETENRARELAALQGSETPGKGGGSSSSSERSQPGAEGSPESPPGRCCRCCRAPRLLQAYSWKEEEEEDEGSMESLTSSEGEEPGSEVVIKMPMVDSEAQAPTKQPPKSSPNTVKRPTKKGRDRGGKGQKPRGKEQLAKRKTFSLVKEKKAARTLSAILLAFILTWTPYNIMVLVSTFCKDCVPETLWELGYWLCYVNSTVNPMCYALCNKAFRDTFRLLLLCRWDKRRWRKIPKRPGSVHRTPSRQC
As to the kind of experiment: Displacement of [3H]QNB from muscarinic M1 receptor Wistar rat cortex synaptosomal membrane. In short, it runs like this:
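Male Wistar rat cortex synaptosomal membranes were prepared in Tris–HCl 50 mmol/L pH 7.4 with 0.32 mol/L sucrose, spun at 1000g then 32,000g at 4 °C, and resuspended in 50 mmol/L phosphate buffer pH 7.4 with MgCl2. Membrane protein was incubated with 0.2 nM [3H]QNB and displacer for 2 h at 37 °C, then GF/B filtered and counted by scintillation. IC50 and Ki were obtained by curve analysis.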
A general note: Displacement assays read how much labelled ligand stays bound in the presence of the test substance.

Experiment [2] is filed under the species Rattus norvegicus. As to the kind of experiment: Reversal of scopolamine-induced memory loss in Wistar rat assessed as reduction of number of mistakes relative to control. The format is functional. The essentials: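 Passive avoidance step-down task run on male Wistar rats, 200–250 g, n = 8, with scopolamine-induced memory loss. Mistakes were counted. The dose range tested was 0.05–0.2 mg/kg, and 0.1 mg/kg was used in the in vivo studies.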

The next experiment has as its system Cortex. Briefly: Stimulation of (1,4,5)-trisphosphate formation in Wistar rat cerebral cortex relative to basal. The format is functional. More on the design: concentration or dose not given beside the values. The essentials: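 Rat cerebral cortex slices were labelled with [3H]myoinositol, then stimulated with compound at 1–500 µmol/l. Basal IP3 was measured, and acetylcholine iodide served as the reference stimulus. [3H]IP3 formed was counted by liquid scintillation. Values are mean and SD of three experiments, each run in duplicate.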

The species entered for experiment [3] is Rattus norvegicus. As to the kind of experiment: Effect on scopolamine-induced spartial working memory loss in Wistar rat on Y maze assessed as alteration behavior. The format is functional. In short, it runs like this:
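Y maze, male Wistar rats, 200–250 g. Compound plus scopolamine was given 30 min before free exploration. Arm entries were recorded visually. Alternation was scored as successive entries into all three arms over overlapping triplets. Percent alternation = actual alternations / (total entries − 2) × 100.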

For experiment [4], the species on record is Rattus norvegicus. Briefly: Reversal of scopolamine-induced learning impairment and memory loss in Wistar rat on elevated plus maze assessed as transfer latency time on day 2 relative to control. The format is functional. In short, it runs like this:
(§1)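 Elevated plus maze, male Wistar rats. Scopolamine alone or with compound was given 30 min before a 90 s exploration, and saline 0.9% was given to controls. Transfer latency from the open-arm end to a closed arm was timed on day 1, then retested in the same animals on day 2. Mean ± SEM.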

The species entered for experiment [5] is Rattus norvegicus. Briefly: Reversal of scopolamine-induced learning impairment and memory loss in Wistar rat on elevated plus maze assessed as transfer latency time on day 1 relative to control. The format is functional. In short, it runs like this:
as §1

SMILES strings stand for the structures. The source made the active and inactive calls. No cut-off for these calls is given here.

By IC50 is commonly meant the concentration at which inhibition is half-maximal. A word on the Ki: it is the equilibrium dissociation constant of an inhibitor or competing ligand from its target. `COc1cccc(NC(=S)N2CCOC(C3=CCCN(C)C3)C2)c1` (centres undefined): in experiment [1], the IC50 is 120 µM and the affinity, expressed as Ki, was 41 µM. Also, the outcome in the experiment listed under Rattus norvegicus [2] was Active. Besides, in the experiment with Cortex, the Activity worked out at 106%.
In experiment [1], `COc1ccccc1NC(=S)N1CCOC(C2=CCCN(C)C2)C1` (centres undefined) showed a half-maximal inhibitory concentration (IC50) of 362 µM and a Ki of 98 µM. In the experiment on Cortex, the Activity was 100%.
On to `CN1CCC=C(C2CN(C(=S)Nc3ccccc3F)CCO2)C1` (centres undefined), for which, in experiment [1], the concentration for half-maximal inhibition (IC50) was 67 µM and the affinity corresponds to a Ki of 15 µM. Besides, in the experiment filed under Rattus norvegicus [3], the Activity worked out at 58%. For the same molecule, the outcome in the experiment listed under Rattus norvegicus [2] was Active. The Activity in the experiment with Cortex was found to be 129%.
In experiment [1], `CN1CCC=C(C2CN(C(=S)Nc3ccc(Cl)cc3)CCO2)C1` (centres undefined) came in with an IC50 of 1.2 µM. In experiment [1], the Ki came to 0.31 µM. The Activity in the experiment listed under Rattus norvegicus [4] is 9 s; in the experiment listed under Rattus norvegicus [3] it was 64%; in the experiment filed under Rattus norvegicus [2], 10; in the experiment on Cortex, 216%; in the experiment filed under Rattus norvegicus [5] it was 34 s.
In turn, `COc1ccc(NC(=S)N2CCOC(C3=CCCN(C)C3)C2)cc1` (centres undefined) yielded an IC50 in experiment [1] of 15 µM. This molecule also gave an inhibitory constant (Ki) in experiment [1] of 4 µM. For the same molecule, the result in the experiment listed under Rattus norvegicus [4] and in the experiment listed under Rattus norvegicus [5] was Active. Moreover, the Activity in the experiment filed under Rattus norvegicus [3] worked out at 60%; in the experiment filed under Rattus norvegicus [2] it was 10; in the experiment with Cortex, 178%.
For `CN1CCC=C(C2CN(C(=S)Nc3ccc(Cl)cc3Cl)CCO2)C1` (centres undefined), in experiment [1], the IC50 amounted to 112 µM and affinity was put at a Ki of 31 µM. Also, the result in the experiment filed under Rattus norvegicus [2] was Active. The Activity in the experiment with Cortex came to 116%.
For the molecule `CN1CCC=C(C2CN(C(=S)Nc3ccc(F)cc3)CCO2)C1` (centres undefined), the IC50 in experiment [1] is 31 µM. This molecule also returned a Ki in experiment [1] of 7 µM. Besides, the result in the experiment filed under Rattus norvegicus [4] and in the experiment listed under Rattus norvegicus [5] was Active. The Activity in the experiment filed under Rattus norvegicus [3] was 61%; in the experiment filed under Rattus norvegicus [2], 11; with Cortex, 155%.
As for `CC(=O)OCC[N+](C)(C)C` [ACETYLCHOLINE], in the experiment on Cortex, the Activity was 268%.
For `CN1CCC=C(C2CN(C(=S)Nc3cccc(Cl)c3)CCO2)C1` (centres undefined), in experiment [1], the concentration for half-maximal inhibition (IC50) is 236 µM and affinity was put at a Ki of 85 µM. The Activity in the experiment on Cortex stood at 103%.
In the case of `CN1CCC=C(C2CN(C(=S)Nc3ccccc3Cl)CCO2)C1` (centres undefined), the IC50 in experiment [1] stood at 515 µM. The molecule also gave a Ki in experiment [1] of 214 µM. Also, the Activity in the experiment filed under Rattus norvegicus [4] is recorded as 43 s; in the experiment on Cortex, 100%; in the experiment listed under Rattus norvegicus [5] it was 60 s.
In experiment [1], `CN1CCC=C(C2CN(C(=S)Nc3ccccc3)CCO2)C1` (centres undefined) yielded an IC50 of 153 µM and a Ki of 49 µM. Besides, the Activity in the experiment with Cortex was determined as 101%.

For the origin of these results see ChEMBL document CHEMBL1155908, “Muscarinic receptor 1 agonist activity of novel N-arylthioureas substituted 3-morpholino arecoline derivatives in Alzheimer's presenile dementia models” (Bioorg Med Chem, 2008).
